# The source made the active and inactive calls. The calls are words filed in the database; no cut-off is given here.
# Key:
# [1] = tested on: Liver; test: Intrinsic clearance in human liver microsomes in presence of NADPH by LC-MS/MS analysis; format: ADME, microsome
# [2] = tested on: Mus musculus; test: Elimination half life in athymic nude mouse at 300 ug, iv after 2 hrs by LC-MS analysis; format: ADME, organism-based; conditions: in vivo
# Outline: (§1)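 Female athymic nude mice, 6–7 weeks old, got a 300 µg IV tail-vein bolus. Plasma was taken from 3–5 mice per time point (pre-dose, end of infusion, 0.25, 0.5, 1, 2 h), ethyl acetate-extracted and quantified by LC-MS against weighted (1/X2) calibration curves. Noncompartmental analysis: Cmax by inspection, t1/2 from the last two log points, AUC by linear trapezoid extrapolated to infinity, CL = dose/AUC.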
# [3] = tested on: HeLa; test: Antiproliferative activity against human HeLa cells after 48 hrs by SRB assay; format: functional, cell-based
# [4] = tested on: Mus musculus; test: Cmax in athymic nude mouse at 300 ug, iv after 2 hrs by LC-MS analysis; format: ADME, organism-based; set-up: dose 300 ug, route intravenous; conditions: in vivo; outline: as §1
# [5] = tested on: Mus musculus; test: AUC in athymic nude mouse at 300 ug, iv after 2 hrs by LC-MS analysis; format: ADME, organism-based; set-up: dose 300 ug, time < 2 hr, route intravenous; conditions: in vivo; outline: as §1
# [6] = tested on: Mus musculus; test: Clearance in athymic nude mouse at 300 ug, iv after 2 hrs by LC-MS analysis; format: ADME, organism-based; conditions: in vivo; outline: as §1
# [7] = tested on: MDA-MB-435; test: Ratio of GI50 for human MDA-MB-435 cells in presence of 10% FBS to GI50 for human MDA-MB-435 cells in presence of 0.1% FBS; format: functional
# Outline: (§2)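 MDA-MB-435 human melanoma cells were kept in IMEM with 10% FBS. They were tested across a concentration range in 0.1, 1 or 10% serum using sulforhodamine B, with cell density at drug addition as the cytotoxicity baseline. GI50 in 1% or 10% serum was divided by GI50 in 0.1% serum. Three independent experiments, each concentration in triplicate.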
# [8] = tested on: Liver; test: Half life in human liver microsomes in presence of NADPH by LC-MS/MS analysis; format: ADME, microsome
# [9] = tested on: Liver; test: Intrinsic clearance in human liver microsomes in absence of NADPH by LC-MS/MS analysis; format: ADME, microsome
# [10] = tested on: Liver; test: Half life in human liver microsomes in absence of NADPH by LC-MS/MS analysis; format: ADME, microsome
# [11] = tested on: SCC-4; test: Antitumor activity against human SCC4 cells xenografted in athymic nude mouse assessed as tumor growth inhibition at 20 ug administered intratumorally on day 0 and day 3 measured every 2 to 4 days up to 2 weeks; format: functional, cell-based
# Outline: (§3)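 Female athymic nude mice, 6–7 weeks old, received 1 × 10^6 SCC-4 cells subcutaneously in the rear flank. Treatment began when tumors averaged 200 mm3. Under isoflurane, tumors were injected directly on days 0 and 3 with drug in 100 µL PBS with final 8% ethanol, or with vehicle only; the total dose was split between the two days. Calipers were read every 2–4 days and volume taken as width × length × height. Body weight and toxicity were monitored. Groups were compared over 17 days by two-way ANOVA with Tukey post-hoc; time for tumors to reach 1,500 mm3 was also tracked.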
# [12] = tested on: Mus musculus; test: Toxicity against athymic nude mouse xenografted with human SCC4 cells assessed as weight loss at 40 ug administered intratumorally on day 0 and day 3 measured up to day 17 post dose; conditions: in vivo, other
# Outline: (§4)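 SCC-4 cells (1 × 10^6) were implanted subcutaneously in the rear flank of 6–7 week old female athymic nude mice. At an average tumor volume of 200 mm3, mice were grouped. Tumors were injected on days 0 and 3 with drug in 100 µL PBS containing 8% ethanol, or vehicle, under isoflurane. Mice were monitored for weight loss and toxicity; tumors were measured with calipers every 2–4 days.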
# [13] = tested on: SCC-4; test: Antitumor activity against human SCC4 cells xenografted in athymic nude mouse assessed as tumor growth inhibition administered intratumorally on day 0 and day 3 measured up to day 17 post dose; format: functional, cell-based; outline: as §3
# [14] = tested on: SCC-4; test: Antitumor activity against human SCC4 cells xenografted in athymic nude mouse assessed as tumor burden at 80 ug administered intratumorally on day 0 and day 3 measured on day 10 post dose; format: functional; outline: as §3
# [15] = tested on: SCC-4; test: Antitumor activity against human SCC4 cells xenografted in athymic nude mouse assessed as tumor growth inhibition at 40 to 80 ug administered intratumorally on day 0 and day 3 measured on day 14 post dose; format: functional, cell-based; outline: as §3
# [16] = tested on: SCC-4; test: Antitumor activity against human SCC4 cells xenografted in athymic nude mouse assessed as tumor growth inhibition at 40 to 80 ug administered intratumorally on day 0 and day 3 measured on day 17 post dose; format: functional, cell-based; outline: as §3
# [17] = tested on: MDA-MB-435; test: Antiproliferative activity against human MDA-MB-435 cells assessed as cell growth inhibition in presence of 0.1% FBS by sulforhodamine B assay; format: functional
# Outline: (§5)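 MDA-MB-435 cells, normally kept in IMEM with 10% FBS and gentamicin, were exposed to concentration-response series in medium holding 0.1%, 1% or 10% serum. Growth was measured by sulforhodamine B staining. Cell density at the time of drug addition marked the line between antiproliferative and cytotoxic effect. GI50 was taken from the curves. Three independent experiments were run, each concentration in triplicate, reported as mean ± SEM.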
# [18] = tested on: MDA-MB-435; test: Antiproliferative activity against human MDA-MB-435 cells assessed as cell growth inhibition in presence of 1% FBS by sulforhodamine B assay; format: functional; outline: as §5
# [19] = tested on: MDA-MB-435; test: Antiproliferative activity against human MDA-MB-435 cells assessed as cell growth inhibition in presence of 10% FBS by sulforhodamine B assay; format: functional; outline: as §5
# [20] = tested on: MDA-MB-435; test: Ratio of GI50 for human MDA-MB-435 cells in presence of 1% FBS to GI50 for human MDA-MB-435 cells in presence of 0.1% FBS; format: functional; outline: as §2
# [21] = tested on: Plasma; test: Drug uptake in athymic nude mouse plasma at 300 ug, iv after 2 hrs by LC-MS analysis; format: ADME, organism-based; conditions: in vivo; outline: as §1
# [22] = tested on: SCC-4; test: Antitumor activity against human SCC4 cells xenografted in athymic nude mouse assessed as tumor growth inhibition at 40 ug administered intratumorally on day 0 and day 3 measured up to 2 weeks; format: functional, cell-based; outline: as §3
# [23] = tested on: Mus musculus; test: Toxicity in athymic nude mouse xenografted with human SCC4 cells assessed as weight loss at 40 ug administered intratumorally on day 0 and day 3 measured up to 2 weeks; conditions: in vivo, other, 336 h; outline: as §4
# [24] = tested on: SCC-4; test: Antitumor activity against human SCC4 cells xenografted in athymic nude mouse assessed as reduction in tumor burden at 80 ug administered intratumorally on day 0 and day 3 measured on day 51 post dose; format: functional, cell-based; outline: as §3
# [25] = tested on: MDA-MB-435; test: Antiproliferative activity against human MDA-MB-435 cells assessed as cell growth inhibition at 1 nM in presence of 0.1% FBS by sulforhodamine B assay relative to control; conditions: MDA-MB-435, read-out: GI
# [26] = tested on: MDA-MB-435; test: Antiproliferative activity against human MDA-MB-435 cells assessed as cell growth inhibition at 1 nM in presence of 1% FBS by sulforhodamine B assay relative to control; conditions: MDA-MB-435, read-out: GI
# [27] = tested on: MDA-MB-435; test: Antiproliferative activity against human MDA-MB-435 cells assessed as cell growth inhibition at 1 nM in presence of 10% FBS by sulforhodamine B assay relative to control; conditions: MDA-MB-435, read-out: GI
Compound,CLH [1],beta t1/2 [2],IC50 [3],Cmax [4],AUC [5],CL [6],RatioGI50 [7],t1/2 [8],t1/2 [10],Activity [14],GI50 [17],GI50 [18],GI50 [19],RatioGI50 [20],also measured
CC(=O)CC(c1ccccc1)c1c(O)c2ccccc2oc1=O (stereo not given) [WARFARIN],0 µL/min/mg,–,–,–,–,–,–,–,–,–,–,–,–,–,–
CC(=O)O[C@H]1[C@H]2[C@H]([C@@H]3[C@@H](O)[C@@H]4[C@H]([C@H](C)[C@H]5O[C@]56OC(=O)[C@@](C)(O)[C@]46C)[C@@]3(C)[C@H]1OC(C)=O)[C@@H](O)C(=O)[C@H]1C[C@@H]3O[C@@H]3[C@H](OC(C)=O)[C@]21C,15 µL/min/mg,0.135 h,4 nM,19000 ng/mL,3500 ng·h/mL,85 mL/h,1.5,0.783 h,> 4 h,<1500 mm3,6 nM,7 nM,9 nM,1.2,CLH [9]: 300 µL/min/mg; TGI [11]: inactive; Activity [12]: Non-Toxic; TGI [13]: Dose-dependent effect; TGI [15]: Active; TGI [16]: Active; Drug uptake [21]: Not Active
CC(=O)O[C@@H]1[C@H]2[C@H]3[C@H]([C@H](OC(C)=O)[C@H](OC(C)=O)[C@]2(C)[C@H]2[C@H](C)[C@H]4O[C@]45OC(=O)[C@@](C)(O)[C@]5(C)[C@H]12)[C@]1(C)[C@H](C[C@@H]2O[C@@H]2[C@@H]1OC(C)=O)C(=O)[C@@H]3O,8.3 µL/min/mg,0.733 h,24 nM,8600 ng/mL,1300 ng·h/mL,240 mL/h,1.9,1.38 h,> 4 h,<1500 mm3,25 nM,30 nM,47 nM,1.2,TGI [22]: Active; Activity [23]: Non-Toxic; Activity [24]: Active
CC(=O)O[C@H]1C(=O)[C@@]2(C)[C@H]([C@H](OC(=O)c3ccccc3)[C@]3(O)C[C@H](OC(=O)[C@H](O)[C@@H](NC(=O)c4ccccc4)c4ccccc4)C(C)=C1C3(C)C)[C@]1(OC(C)=O)CO[C@@H]1C[C@@H]2O [PACLITAXEL],–,–,–,–,–,–,–,–,–,–,1 nM,1.9 nM,3.4 nM,–,inhibition of growth at 0.001 µM [25]: 54%; inhibition of growth at 0.001 µM [26]: 27%; inhibition of growth at 0.001 µM [27]: 9%
